From ChEMBL document CHEMBL4014342, “Subtly Modulating Glycogen Synthase Kinase 3 β: Allosteric Inhibitor Development and Their Potential for the Treatment of Chronic Diseases” (J Med Chem, 2017)
One block for each compound: values may come before it. Calls of active or inactive are those of the source. The rule behind the calls is not given here.

Tests used:
[1] = target: T1, Glycogen synthase kinase-3 beta (Homo sapiens, UniProt P49841); test: Allosteric inhibition of human recombinant full length N-terminal GST-tagged GSK3beta expressed in fall armyworm Sf9 cells after 30 min in presence of ATP by kinase glo luminescent assay
Method in brief: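 Human recombinant GSK-3β (20 ng) with prephosphorylated peptide substrate, 50 μM in the 20 μL substrate mix, and ATP, 2 μM in that mix. Buffer: 50 mM HEPES pH 7.5, 1 mM EDTA, 1 mM EGTA, 15 mM Mg acetate; DMSO ≤1%. Incubated 30 min at 30 °C, then Kinase-Glo added and luminescence read after 10 min.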
Target sequence in this assay (P49841 whole entry): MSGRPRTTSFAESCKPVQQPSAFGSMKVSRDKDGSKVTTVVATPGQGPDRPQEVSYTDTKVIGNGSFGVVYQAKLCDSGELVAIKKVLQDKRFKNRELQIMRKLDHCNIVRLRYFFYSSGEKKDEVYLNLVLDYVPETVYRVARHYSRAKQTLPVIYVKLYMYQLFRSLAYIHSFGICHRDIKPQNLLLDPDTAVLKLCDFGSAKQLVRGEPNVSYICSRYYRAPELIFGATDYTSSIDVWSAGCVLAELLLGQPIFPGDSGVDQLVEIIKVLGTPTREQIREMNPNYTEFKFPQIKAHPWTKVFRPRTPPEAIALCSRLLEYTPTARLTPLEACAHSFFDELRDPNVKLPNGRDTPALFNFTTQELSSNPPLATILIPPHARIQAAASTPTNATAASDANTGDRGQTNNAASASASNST

[2] = target: T1, Glycogen synthase kinase-3 beta; test: Allosteric inhibition of GSK3beta in human LN18 cells assessed as decrease in beta-catenin translocation from cytoplasm to nucleus at 10 uM after 72 hrs by DAPI-satining based confocal microscopic analysis; type: cell-based
Method in brief: (§1)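 LN18 glioblastoma cells (DMEM, 10% FBS, 2 mM glutamine) and SH-SY5Y neuroblastoma cells (DMEM, 10% FBS, 10 mM glutamine; 37 °C, 5% CO2) were grown on glass coverslips and exposed to compound at 10 μM for 72 h, with vehicle controls. Cells were fixed in 4% paraformaldehyde and permeabilized with Triton X-100. β-Catenin was stained with mouse anti-β-catenin and an Alexa-488 secondary, nuclei with DAPI, and localization imaged by confocal microscopy.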
Target sequence in this assay (P49841 whole entry, looked up): as the sequence (P49841 whole entry) above

[3] = target: T1, Glycogen synthase kinase-3 beta; test: Allosteric inhibition of GSK3beta in human […] cells assessed as decrease in beta-catenin translocation from cytoplasm to nucleus at 10 uM after 72 hrs by DAPI-satining based confocal microscopic analysis; type: cell-based; method in brief: as §1
Target sequence in this assay (P49841 whole entry, looked up): as the sequence (P49841 whole entry) above

[4] = Cytotoxicity against motor neurons obtained from SMA patient derived iPSC assessed as cell death at >1.25 uM after 7 days; type: cell-based; conditions: human, motor neuron, 168 h
Method in brief: (§2)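 SMA type I/II patient iPSCs were differentiated into motor neurons over 15 days: LDN/SB431542, retinoic acid, BDNF, smoothened agonist, then DAPT/Ara-C. Cells were dissociated onto astrocyte-coated wells in Neurobasal with B27/N2 and BDNF, GDNF and CNTF, and treated 7 days with DMSO or increasing compound concentrations. After fixation, cells were immunostained for Islet1/MAP2 with Hoechst nuclear stain and imaged automatically. Survival is expressed as Islet1+ MN counts relative to DMSO wells, for each line.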

Myoblast [5] = test: Induction of myoblast differentiation in CDM1 patient-derived human primary myoblasts assessed as increase in desmin expression after 4 days by Western blot analysis; type: functional, cell-based
Method in brief: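 CDM1 patient primary myoblasts, about 1,000 repeats and fewer than 15–20 passages, with control myoblasts. Grown in F10-based medium, then switched to fusion medium (DMEM, horse serum, insulin) changed daily. Compound in DMSO was added at different doses with fresh fusion medium each day. After 4 days, myotube RIPA extracts were probed by Western blot for desmin, with actin as control.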

[6] = target: T1, Glycogen synthase kinase-3 beta; test: Non-competitive allosteric inhibition of human recombinant full length N-terminal GST-tagged GSK3beta expressed in fall armyworm Sf9 cells at 2 to 5 uM using GS2 as substrate measured at varying substrate levels and constant ATP levels after 30 mins by Double-reciprocal plot analysis
Method in brief: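 Human recombinant GSK-3β kinetics with GS-2 substrate varied from 12.5 to 100 μM, ATP held at 1 μM, and inhibitor at 2 or 5 μM. Analyzed by Lineweaver–Burk double-reciprocal plots. Each point is the mean of two experiments, each run in duplicate.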
Target sequence in this assay (P49841 whole entry, looked up): as the sequence (P49841 whole entry) above

[7] = target: T1, Glycogen synthase kinase-3 beta; test: Non-competitive allosteric inhibition of human recombinant full length N-terminal GST-tagged GSK3beta expressed in fall armyworm Sf9 cells at 2.5 to 5 uM using GS2 as substrate measured at constant substrate levels and varying ATP levels after 30 mins by ADP-Glo kinase Assay
Method in brief: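 Human recombinant GSK-3β kinetics with ATP varied from 1 to 50 μM, inhibitor at 2.5 or 5 μM, and GS-2 held constant, stated as 25 μM in the methods and 12.5 μM in the legend. Read by ADP-Glo and analyzed by double-reciprocal plots. Each point is the mean of two experiments, each run in duplicate.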
Target sequence in this assay (P49841 whole entry, looked up): as the sequence (P49841 whole entry) above

Motor neuron = test: Increase in survival of motor neurons obtained from SMA patient derived iPSC after 7 days by Hoechst 33342-staining based fluorescence assay; type: functional, cell-based; conditions: Homo sapiens; method in brief: as §2
Myoblast [8] = test: Induction of myoblast differentiation in CDM1 patient-derived human primary myoblasts after 4 days by bright field microscopic method; type: functional, cell-based

IC50 [1]: > 20 µM
SMILES: Cn1c(=O)c(C(=O)NNC(=O)CCc2c[nH]c3ccccc23)c(O)c2ccccc21

inhibition [2]: inactive | inhibition [3]: inactive
SMILES: O=C1Cc2c([nH]c3ccc([N+](=O)[O-])cc23)-c2ccccc2N1 [ALSTERPAULLONE]
Activity [4]: Toxic

inhibition [6]: Active | inhibition [7]: Active | inhibition [2]: Active | inhibition [3]: Active
SMILES: CCCCCCCCCCCC(=O)NNC(=O)c1c(O)c2cc(Br)ccc2n(CC)c1=O
Activity (Myoblast [5]): Active | Activity (Motor neuron): Dose-dependent effect | Activity [4]: Non-Toxic | Activity (Myoblast [8]): Dose-dependent effect

IC50 [1]: > 20 µM
SMILES: Cn1c(=O)c(C(=O)NNCCC#N)c(O)c2ccccc21

IC50 [1]: > 20 µM
SMILES: CCCCCCCCCCCC(=O)NNC(=O)c1c(O)c2ccccc2n(CC(C)C)c1=O

IC50 [1]: 7.11 µM
SMILES: CCCCCCCC(=O)NNC(=O)c1c(O)c2ccccc2n(CC=C(C)C)c1=O

IC50 [1]: > 20 µM
SMILES: CCCCCCCC(=O)NNC(=O)c1c(O)nc2ccccc2c1O

IC50 [1]: > 20 µM
SMILES: CC(=O)NNC(=O)c1c(O)c2ccccc2n(C)c1=O

IC50 [1]: > 20 µM
SMILES: CCCCCCCC(=O)NNC(=O)c1c(O)c2ccccc2n(CC)c1=O

inhibition [2]: Active | inhibition [3]: Active
SMILES: CCCCCCCCCCCC(=O)NNC(=O)c1c(O)c2ccccc2n(CC)c1=O
Activity (Motor neuron): Dose-dependent effect | Activity [4]: Non-Toxic

Further lines, the compound ahead of its results:

SMILES: CCCCCCNC(=O)c1c(O)c2ccccc2n(C)c1=O
IC50 [1]: > 20 µM

SMILES: Cn1cc(C2=C(c3ccc(Cl)cc3Cl)C(=O)NC2=O)c2ccccc21
inhibition [2]: inactive | inhibition [3]: inactive

SMILES: CCn1c(=O)c(C(=O)NNC(=O)CCc2ccc(O)cc2)c(O)c2ccccc21
IC50 [1]: > 20 µM

SMILES: Cn1c(=O)c(C(=O)NNC(=O)c2ccccc2)c(O)c2ccccc21
IC50 [1]: > 20 µM

SMILES: Cn1c(=O)c(C(=O)NCC(=O)NCC(=O)OCc2ccccc2)c(O)c2ccccc21
IC50 [1]: > 20 µM

SMILES: CCn1c(=O)c(C(=O)NNC(=O)CCc2c[nH]c3ccccc23)c(O)c2ccccc21
IC50 [1]: > 20 µM

SMILES: Cn1c(=O)c(C(=O)NNC(=O)Cc2ccccc2)c(O)c2ccccc21
IC50 [1]: > 20 µM

SMILES: CCCCCCCC(=O)NNC(=O)c1c(O)c2cc(F)ccc2[nH]c1=O
IC50 [1]: > 20 µM

SMILES: CCCCCCCCCCCC(=O)NNC(=O)c1c(O)c2ccc(Cl)cc2n(CC)c1=O
inhibition [6]: Active | inhibition [7]: Active

SMILES: CCCCCCCCCCCC(=O)NNC(=O)c1c(O)c2ccccc2n(CC=C(C)C)c1=O
IC50 [1]: 7.78 µM
